Measurements from BindingDB's records for doi:10.1021/jm00089a022 (Warner-Lambert, 1992).

What was measured:
[1] = biological target: T1, 3-hydroxy-3-methylglutaryl-coenzyme A reductase (Homo sapiens, UniProt P04035); assay: ChEBML_80349
T1 sequence (P04035 whole entry): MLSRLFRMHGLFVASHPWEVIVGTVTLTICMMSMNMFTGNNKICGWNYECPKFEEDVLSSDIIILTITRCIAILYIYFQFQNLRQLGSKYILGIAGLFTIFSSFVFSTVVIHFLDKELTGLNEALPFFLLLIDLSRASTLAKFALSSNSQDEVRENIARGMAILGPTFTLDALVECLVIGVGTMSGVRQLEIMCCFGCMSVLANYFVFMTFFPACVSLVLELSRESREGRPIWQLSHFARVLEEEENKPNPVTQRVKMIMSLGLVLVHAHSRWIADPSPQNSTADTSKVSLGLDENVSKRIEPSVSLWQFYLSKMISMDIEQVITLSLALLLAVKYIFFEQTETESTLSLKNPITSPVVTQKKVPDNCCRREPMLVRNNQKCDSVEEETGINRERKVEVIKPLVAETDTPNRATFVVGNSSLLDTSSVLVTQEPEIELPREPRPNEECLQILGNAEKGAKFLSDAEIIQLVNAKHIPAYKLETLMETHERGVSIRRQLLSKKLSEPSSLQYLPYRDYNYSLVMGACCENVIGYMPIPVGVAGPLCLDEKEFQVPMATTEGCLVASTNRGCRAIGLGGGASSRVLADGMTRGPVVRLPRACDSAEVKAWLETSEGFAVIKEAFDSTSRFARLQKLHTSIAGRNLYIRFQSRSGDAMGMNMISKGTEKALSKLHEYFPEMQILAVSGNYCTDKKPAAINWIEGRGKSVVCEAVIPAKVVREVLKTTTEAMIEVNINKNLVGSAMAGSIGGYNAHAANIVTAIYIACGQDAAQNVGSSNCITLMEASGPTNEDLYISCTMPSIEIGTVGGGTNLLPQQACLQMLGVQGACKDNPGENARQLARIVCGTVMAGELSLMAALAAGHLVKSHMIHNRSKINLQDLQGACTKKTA
Excerpt: (§1) Tested in vitro for the inhibition of HMG-CoA reductase from partially purified microsomal preparations.

[2] = biological target: T1, 3-hydroxy-3-methylglutaryl-coenzyme A reductase; assay: as §1
Outline: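 Lactones saponified to the 3,5-dihydroxy acids before assay. Inhibition of partially purified microsomal HMG-CoA reductase. Each inhibitor concentration assayed in triplicate.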

SMILES | IC50 [1] [nM] | IC50 [2] [nM]
CC[C@H](C)C(=O)O[C@H]1C[C@@H](C)C=C2C=C[C@H](C)[C@H](CCC(O)C[C@@H](O)CC(=O)O)[C@H]21 (some centres undefined) | 20 | –
CC(C)c1nn(-c2ccccn2)c(-c2ccc(F)cc2)c1/C=C/[C@@H](O)C[C@@H](O)CC(=O)O | – | 24
CC(C)c1nn(-c2ccccn2)c(-c2ccc(F)cc2)c1CCC(O)C[C@@H](O)CC(=O)O (some centres undefined) | 110 | –
CC(C)c1nn(-c2ccccc2)c(-c2ccc(F)cc2)c1CCC(O)C[C@@H](O)CC(=O)O (some centres undefined) | 40 | –
CC(C)c1nn(-c2ccc3ccccc3n2)c(-c2ccc(F)cc2)c1/C=C/[C@@H](O)C[C@@H](O)CC(=O)O | 62 | –
CC(C)c1nn(-c2nc3ccccc3s2)c(-c2ccc(F)cc2)c1/C=C/[C@@H](O)C[C@@H](O)CC(=O)O | 59 | –

More lines, now with the values ahead:

IC50 [1] [nM] | IC50 [2] [nM] | SMILES
7 | – | CC(C)c1nn(-c2cnccn2)c(-c2ccc(F)cc2)c1/C=C/[C@@H](O)C[C@@H](O)CC(=O)O
7 | – | CC(C)c1nn(-c2ccccc2)c(-c2ccc(F)cc2)c1/C=C/[C@@H](O)C[C@@H](O)CC(=O)O
17 | – | O=C(O)C[C@H](O)C[C@H](O)/C=C/c1c(C(F)(F)F)nn(-c2ccccn2)c1-c1ccc(F)cc1
